For one series, the system named is CCI, SNL, CFA. The note with it: cited from earlier work.
The test system of series [1] is AITC-induced licking/biting. The note with it: cited from earlier work.
Series [2] concerns CFA-induced hypersensitivity. Put plainly: CFA-induced decreased rearing in an open field assay. The class given is in vivo. The note with it: rat; for rearing time: 23 h after CFA, 60 min, CFA vehicle 204 ± 25 s; for effect on CFA-induced reduction in rearing: naproxen sodium 3 mg/kg, AMG0902 up to 100 mg/kg.
The target of a further series is mouse TRPA1 (Mus musculus, UniProt Q8BLA8). The series can be described thus: TRPA1 activation by AITC, antagonist assay. The class given is cell-based.
Another series deals with human TRPA1 (Homo sapiens, UniProt O75762). Put plainly: TRPA1 activation by AITC, antagonist assay. The class given is cell-based. The note with it: read-out: human TRPA1 activation by AITC IC90.
A further series deals with hTRPV1 (Homo sapiens, UniProt Q8NER1). Put plainly: TRP channel selectivity, calcium assay. The series is classed as cell-based.
Sequence of hTRPV1 (Q8NER1 whole entry): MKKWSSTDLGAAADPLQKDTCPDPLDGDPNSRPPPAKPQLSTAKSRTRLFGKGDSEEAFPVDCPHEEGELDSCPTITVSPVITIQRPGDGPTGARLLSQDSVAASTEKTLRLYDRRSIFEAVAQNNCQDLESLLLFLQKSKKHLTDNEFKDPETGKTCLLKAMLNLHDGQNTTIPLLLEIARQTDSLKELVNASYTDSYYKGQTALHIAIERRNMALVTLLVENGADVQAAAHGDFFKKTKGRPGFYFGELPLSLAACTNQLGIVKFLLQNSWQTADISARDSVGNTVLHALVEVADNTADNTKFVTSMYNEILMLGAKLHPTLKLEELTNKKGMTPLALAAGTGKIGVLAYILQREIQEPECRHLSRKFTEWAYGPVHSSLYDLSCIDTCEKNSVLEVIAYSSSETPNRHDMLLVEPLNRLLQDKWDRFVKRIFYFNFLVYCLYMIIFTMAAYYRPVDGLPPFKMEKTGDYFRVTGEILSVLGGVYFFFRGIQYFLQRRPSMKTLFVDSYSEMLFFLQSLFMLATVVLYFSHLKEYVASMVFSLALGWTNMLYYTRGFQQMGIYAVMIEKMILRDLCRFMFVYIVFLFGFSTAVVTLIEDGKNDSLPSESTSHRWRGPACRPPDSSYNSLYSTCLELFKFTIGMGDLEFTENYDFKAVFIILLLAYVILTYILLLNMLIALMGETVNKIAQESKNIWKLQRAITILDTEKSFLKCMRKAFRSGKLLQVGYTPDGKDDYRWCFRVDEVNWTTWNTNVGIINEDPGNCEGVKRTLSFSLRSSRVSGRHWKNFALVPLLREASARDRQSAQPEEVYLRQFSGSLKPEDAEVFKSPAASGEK
Another series concerns the target rTRPA1 (Rattus norvegicus, UniProt Q6RI86). The series can be described thus: rTRPA1 agonism assay. The series is classed as cell-based.
A further series concerns the target rat TRPV1 (Rattus norvegicus, UniProt O35433). The series can be described thus: TRP channel selectivity, luminescence calcium assay in CHO cells. The series is classed as cell-based. In outline:
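A CHO line constitutively expressing rat TRPV1 plus aequorin was used without tetracycline induction. Cells were loaded for 2 h with 15 µM coelenterazine in pH 7.2 F12 containing 30 mM HEPES. Test compound was added 2.5 min before 0.5 µM capsaicin. Luminescence was recorded by a CCD-camera luminometer, and IC50 was derived by curve fitting.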

Series [3] deals with open field activity in rats. The series can be described thus: Open field activity. The class given is in vivo. The note with it: rat open field, 60 min; for effect on total distance traveled vs vehicle: AMG0902 30-300 mg/kg, gabapentin 200 mg/kg p.o. Put shortly: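 Male Sprague-Dawley rats (220–300 g) were kept on a reversed light cycle for ≥1 week and acclimated 1 h. Test compound (30, 100 or 300 mg/kg), vehicle or gabapentin 200 mg/kg p.o. (same vehicle) was given 1 h before the rat was placed in a 41×41×38 cm box with 32 photocells. Beam breaks, distance, time and stereotypic movements were logged per minute over 60 min.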

Series [4] is described as follows: Plasma protein binding by ultracentrifugation. The class given is in vitro ADME. The note with it: male, rat. In outline: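 Test compound at 5 µg/mL was incubated in male rat plasma for 15 min at 37 °C, then ultracentrifuged at 16,128 × g for 3 h at 37 °C. Samples were precipitated with acetonitrile containing internal standard, dried under nitrogen, reconstituted in methanol/water 50:50 and quantified by LC-MS/MS against calibration standards. The unbound fraction was taken as measured/nominal concentration.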

A further series addresses rTRPM8 (Rattus norvegicus, UniProt Q8R455). The series can be described thus: TRP channel selectivity, luminescence calcium assay in CHO cells. The class given is cell-based. In outline: (§1)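 Tetracycline-inducible stable CHO lines co-expressing aequorin were induced with 0.5 µg/ml tetracycline 24 h before the assay. Cells were loaded for 2 h in pH 7.2 F12 with 30 mM HEPES and 15 µM coelenterazine. Test compound was added 2.5 min before agonist: 200 µM 2-APB for TRPV3, or 1 µM icilin or 12 °C cold buffer for TRPM8. Luminescence was read by CCD luminometer, and IC50 was fitted.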

The subject of series [5] is SNL-induced tactile allodynia. Put plainly: SNL-induced tactile allodynia. The series is classed as in vivo. The note with it: rat; 1 h and 2 h. Put shortly:
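Two weeks after spinal nerve ligation, rats on a metal mesh floor were tested with nine von Frey filaments at near-equal log intervals. Filaments were applied to the mid-plantar glabrous area of the injured paw, and the 50% withdrawal threshold was found by the up-down method. After a baseline reading, rats received oral vehicle, test compound (100 or 300 mg/kg) or gabapentin 200 mg/kg and were retested at 1 and 2 h. Thresholds were log-transformed before statistics.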

The target in another series is hTRPV4 (Homo sapiens, UniProt Q9HBA0). Put plainly: TRP channel selectivity, luminescence calcium assay in CHO cells. The series is classed as cell-based. Put shortly: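 A tetracycline-inducible CHO line expressing human TRPV4 plus aequorin was induced with 0.5 µg/ml tetracycline 24 h before the assay. Cells were loaded for 2 h in pH 7.2 F12 containing 30 mM HEPES, 1 mM CaCl2, 0.3% BSA and 15 µM coelenterazine. Test compound was added 2.5 min before 1 µM 4α-PDD. Luminescence was read on a CCD-camera luminometer, and IC50 was calculated.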
Sequence of hTRPV4 (Q9HBA0 whole entry): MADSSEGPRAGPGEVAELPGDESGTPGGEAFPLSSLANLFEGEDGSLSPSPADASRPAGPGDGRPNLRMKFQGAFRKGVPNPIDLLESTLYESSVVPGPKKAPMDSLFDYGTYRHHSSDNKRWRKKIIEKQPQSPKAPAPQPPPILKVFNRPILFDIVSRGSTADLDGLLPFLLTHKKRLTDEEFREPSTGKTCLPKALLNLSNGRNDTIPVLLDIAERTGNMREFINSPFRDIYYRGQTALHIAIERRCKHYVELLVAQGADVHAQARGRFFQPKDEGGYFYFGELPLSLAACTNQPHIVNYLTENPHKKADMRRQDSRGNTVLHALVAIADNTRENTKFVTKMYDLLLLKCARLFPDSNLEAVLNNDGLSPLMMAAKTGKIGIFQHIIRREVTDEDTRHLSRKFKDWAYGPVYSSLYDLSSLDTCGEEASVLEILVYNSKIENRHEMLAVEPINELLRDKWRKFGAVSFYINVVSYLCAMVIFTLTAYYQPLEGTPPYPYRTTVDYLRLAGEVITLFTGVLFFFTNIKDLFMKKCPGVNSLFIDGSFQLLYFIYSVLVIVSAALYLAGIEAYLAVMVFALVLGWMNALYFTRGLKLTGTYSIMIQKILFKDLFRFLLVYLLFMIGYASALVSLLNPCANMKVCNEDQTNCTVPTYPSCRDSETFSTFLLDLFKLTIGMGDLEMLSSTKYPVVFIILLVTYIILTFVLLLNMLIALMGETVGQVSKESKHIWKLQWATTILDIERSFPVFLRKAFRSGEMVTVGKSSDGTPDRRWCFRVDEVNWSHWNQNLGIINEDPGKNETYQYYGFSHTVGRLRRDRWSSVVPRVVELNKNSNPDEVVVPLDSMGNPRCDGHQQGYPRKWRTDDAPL

The target of series [6] is T1, TRPA1 (Rattus norvegicus, UniProt Q6RI86). Put plainly: AITC-induced licking/flinching model. The class given is in vivo. The note with it: po, read-out: Rat AITC PD model IC90. In outline:
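Rats dosed p.o. at 0.3, 1, 3 or 10 mg/kg, or vehicle (1% Tween80/2% HPMC/97% water/methanesulfonic acid, pH 2.2), 60 min before intraplantar AITC (30 µl, in 0.5% Tween 80/PBS). A blinded observer counted flinches and guard/licks >3 s for 1 min post-injection. Plasma levels were measured by LC-MS/MS. IC90 came from sigmoidal fit of individual response versus plasma concentration.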

A further series addresses rat TRPA1 (Rattus norvegicus, UniProt Q6RI86). The series can be described thus: Agonist-induced TRPA1 activation in stably expressing CHO cells. The note with it: for IC50: stably expressing CHO cells. The class given is cell-based.
Series [7] is described as follows: Pharmacokinetics in plasma and brain. The series is classed as in vivo. The note with it: Sprague-Dawley, rat.
Series [8] is described as follows: Unbound plasma exposure in pharmacodynamic and pain models. The class given is in vivo, rat. In outline: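 Rats in the pain models were dosed orally with test compound in 1% Tween80/2% HPMC/97% water/methanesulfonic acid pH 2.2. Plasma drug levels were measured by LC-MS/MS after protein precipitation, using a structurally similar internal standard and calibration standards serially diluted into blank plasma from a 1 mg/mL DMSO stock.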

The target of series [9] is T1, TRPA1. The note with it: 1, 3, 10, and 30 mg/kg; cited from earlier work.
The next series has as its target T2, rTRPV3 (Rattus norvegicus, UniProt Q4QYD9).
T2 sequence (Q4QYD9 1-791): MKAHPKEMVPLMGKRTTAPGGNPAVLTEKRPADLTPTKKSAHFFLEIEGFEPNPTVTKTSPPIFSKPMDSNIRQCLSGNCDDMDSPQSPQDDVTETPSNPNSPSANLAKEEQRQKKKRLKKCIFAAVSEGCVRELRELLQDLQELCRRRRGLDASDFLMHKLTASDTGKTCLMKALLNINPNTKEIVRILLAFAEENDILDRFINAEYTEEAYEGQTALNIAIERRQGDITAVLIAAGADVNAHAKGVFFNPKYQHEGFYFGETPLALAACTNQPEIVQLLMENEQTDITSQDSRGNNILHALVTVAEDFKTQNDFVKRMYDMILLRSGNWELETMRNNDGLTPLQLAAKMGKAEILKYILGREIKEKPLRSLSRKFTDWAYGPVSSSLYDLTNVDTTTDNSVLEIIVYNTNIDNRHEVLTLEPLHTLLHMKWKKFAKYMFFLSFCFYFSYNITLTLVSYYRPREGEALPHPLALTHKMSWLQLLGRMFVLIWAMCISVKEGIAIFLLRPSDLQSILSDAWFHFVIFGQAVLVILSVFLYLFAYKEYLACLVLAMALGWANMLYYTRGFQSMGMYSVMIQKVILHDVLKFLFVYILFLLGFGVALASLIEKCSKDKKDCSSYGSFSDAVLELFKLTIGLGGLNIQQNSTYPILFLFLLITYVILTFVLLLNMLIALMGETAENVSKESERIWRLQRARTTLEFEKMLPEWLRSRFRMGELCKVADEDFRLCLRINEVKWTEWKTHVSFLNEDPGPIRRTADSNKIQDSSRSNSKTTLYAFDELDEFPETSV
Put plainly: TRP channel selectivity, luminescence calcium assay in CHO cells. The class given is cell-based. Put shortly: as §1

For series [10], the system named is 40 targets including GPCRs, ion channels, and kinases. Put plainly: CEREP selectivity profiling. The class given is binding.
The next series deals with C-fibers. The note with it: cited from earlier work.

Some results are limits rather than exact numbers.

Sequence of rat TRPA1 (Q6RI86 whole entry): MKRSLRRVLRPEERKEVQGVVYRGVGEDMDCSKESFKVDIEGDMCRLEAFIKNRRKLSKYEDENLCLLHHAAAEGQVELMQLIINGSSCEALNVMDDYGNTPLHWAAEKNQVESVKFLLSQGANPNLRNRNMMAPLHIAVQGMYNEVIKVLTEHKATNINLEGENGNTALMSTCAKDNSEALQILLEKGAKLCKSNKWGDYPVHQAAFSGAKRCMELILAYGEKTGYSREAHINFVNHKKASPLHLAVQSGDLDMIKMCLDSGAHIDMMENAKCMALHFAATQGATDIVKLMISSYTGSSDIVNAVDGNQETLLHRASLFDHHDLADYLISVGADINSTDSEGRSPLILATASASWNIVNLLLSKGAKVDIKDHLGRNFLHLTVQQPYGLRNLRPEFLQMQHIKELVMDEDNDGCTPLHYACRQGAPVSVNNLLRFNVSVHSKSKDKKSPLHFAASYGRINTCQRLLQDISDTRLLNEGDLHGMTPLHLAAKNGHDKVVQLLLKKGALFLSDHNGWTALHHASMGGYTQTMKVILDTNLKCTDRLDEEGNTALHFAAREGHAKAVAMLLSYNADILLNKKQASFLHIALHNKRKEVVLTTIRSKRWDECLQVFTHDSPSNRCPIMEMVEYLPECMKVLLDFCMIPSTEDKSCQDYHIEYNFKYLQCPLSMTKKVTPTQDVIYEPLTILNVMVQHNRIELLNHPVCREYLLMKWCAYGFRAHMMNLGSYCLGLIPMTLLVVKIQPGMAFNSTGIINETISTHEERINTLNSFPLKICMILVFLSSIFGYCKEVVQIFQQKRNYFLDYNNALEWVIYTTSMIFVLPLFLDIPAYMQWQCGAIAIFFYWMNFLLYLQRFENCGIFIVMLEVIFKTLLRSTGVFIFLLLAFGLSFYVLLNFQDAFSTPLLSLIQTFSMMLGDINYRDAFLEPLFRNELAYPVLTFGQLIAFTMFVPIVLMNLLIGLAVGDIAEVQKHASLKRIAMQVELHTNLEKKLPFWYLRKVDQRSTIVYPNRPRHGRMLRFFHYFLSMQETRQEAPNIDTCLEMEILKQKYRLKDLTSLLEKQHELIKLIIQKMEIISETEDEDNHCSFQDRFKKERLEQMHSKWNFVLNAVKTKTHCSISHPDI
T1 sequence (Q6RI86 whole entry): as above
Sequence of rTRPA1 (Q6RI86 whole entry): as above
Sequence of rTRPM8 (Q8R455 whole entry): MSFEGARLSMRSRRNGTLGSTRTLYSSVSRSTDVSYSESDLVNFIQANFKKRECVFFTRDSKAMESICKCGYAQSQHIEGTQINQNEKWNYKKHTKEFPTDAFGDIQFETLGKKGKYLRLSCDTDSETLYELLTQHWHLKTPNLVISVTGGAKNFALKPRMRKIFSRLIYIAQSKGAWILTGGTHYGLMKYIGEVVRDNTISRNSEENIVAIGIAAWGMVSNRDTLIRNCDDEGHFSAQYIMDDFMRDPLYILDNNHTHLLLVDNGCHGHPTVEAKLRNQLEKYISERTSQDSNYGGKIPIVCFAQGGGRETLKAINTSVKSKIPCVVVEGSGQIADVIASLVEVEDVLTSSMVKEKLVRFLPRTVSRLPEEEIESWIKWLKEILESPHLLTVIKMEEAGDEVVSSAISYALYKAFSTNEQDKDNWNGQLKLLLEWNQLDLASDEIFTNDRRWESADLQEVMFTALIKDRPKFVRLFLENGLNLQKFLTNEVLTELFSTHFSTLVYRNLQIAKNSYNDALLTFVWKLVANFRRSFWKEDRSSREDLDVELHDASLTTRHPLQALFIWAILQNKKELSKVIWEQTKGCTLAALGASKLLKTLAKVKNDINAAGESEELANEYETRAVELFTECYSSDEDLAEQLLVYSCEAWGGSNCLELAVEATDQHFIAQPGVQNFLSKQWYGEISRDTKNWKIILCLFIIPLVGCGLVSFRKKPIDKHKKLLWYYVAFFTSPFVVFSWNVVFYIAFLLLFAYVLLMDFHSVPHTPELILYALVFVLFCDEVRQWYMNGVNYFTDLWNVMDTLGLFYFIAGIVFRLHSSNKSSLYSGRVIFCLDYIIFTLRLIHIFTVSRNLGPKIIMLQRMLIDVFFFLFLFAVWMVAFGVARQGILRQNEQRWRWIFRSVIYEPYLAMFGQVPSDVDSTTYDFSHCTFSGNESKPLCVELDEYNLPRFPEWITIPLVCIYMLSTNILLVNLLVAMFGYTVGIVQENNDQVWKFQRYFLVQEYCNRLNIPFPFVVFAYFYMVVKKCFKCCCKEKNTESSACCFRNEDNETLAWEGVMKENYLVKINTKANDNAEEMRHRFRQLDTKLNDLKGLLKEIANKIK
Sequence of rat TRPV1 (O35433 whole entry): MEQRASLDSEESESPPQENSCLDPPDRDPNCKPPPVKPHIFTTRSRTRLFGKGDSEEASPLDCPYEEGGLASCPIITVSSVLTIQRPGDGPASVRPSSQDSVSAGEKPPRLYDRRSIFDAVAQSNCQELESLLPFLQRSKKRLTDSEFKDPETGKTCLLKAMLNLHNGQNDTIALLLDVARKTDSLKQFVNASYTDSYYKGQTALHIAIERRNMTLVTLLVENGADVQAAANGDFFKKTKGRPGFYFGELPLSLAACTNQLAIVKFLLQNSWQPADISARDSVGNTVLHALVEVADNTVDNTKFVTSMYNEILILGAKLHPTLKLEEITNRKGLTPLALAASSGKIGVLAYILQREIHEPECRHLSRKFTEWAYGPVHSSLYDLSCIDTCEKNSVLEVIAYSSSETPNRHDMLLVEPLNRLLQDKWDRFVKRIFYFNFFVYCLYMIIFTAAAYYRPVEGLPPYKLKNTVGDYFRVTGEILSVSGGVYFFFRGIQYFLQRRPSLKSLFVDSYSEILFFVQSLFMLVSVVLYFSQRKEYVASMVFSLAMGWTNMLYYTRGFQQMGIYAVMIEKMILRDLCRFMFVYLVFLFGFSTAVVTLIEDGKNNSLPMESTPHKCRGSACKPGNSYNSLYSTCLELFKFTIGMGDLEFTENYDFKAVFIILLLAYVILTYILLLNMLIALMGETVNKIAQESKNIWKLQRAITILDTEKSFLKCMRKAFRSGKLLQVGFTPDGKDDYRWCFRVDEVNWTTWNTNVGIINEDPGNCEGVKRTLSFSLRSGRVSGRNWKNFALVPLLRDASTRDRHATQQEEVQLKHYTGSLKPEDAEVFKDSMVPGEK

As to `CCC(=N\O)/C(C)=C/c1ccc(F)cc1` [A-967079], the Efficacy entry with CCI, SNL, CFA (CCI, SNL, CFA, MH, 62 mg/kg, p.o., ref Chen et al.[42]) is listed as “ineffective”. The “effect on von Frey-evoked tactile allodynia” value in the series on CCI, SNL, CFA (CFA or SNL models) was “no effect”. The “effect on AITC-induced licking/biting in vivo” value in series [1] is given as “efficiently blocks”.
For orientation: IC90 means the concentration at which the effect reaches the 90% level. What is called fraction unbound is the share of the substance not bound to proteins or other matrix. A higher fraction unbound goes with weak binding. For orientation: Kp means the ratio of the level in a tissue or fluid to that in plasma or blood. The term clearance denotes a measure of how efficiently the substance is removed, as volume per time. Consider `Cn1cnc2ncn(Cc3nc(CCc4ccc(Cl)cc4)no3)c(=O)c21` [AMG0902, 1-((3-(4-Chlorophenethyl)-1,2,4-oxadiazol-5-yl)methyl)-7-methyl-1H-purin-6(7H)-one], for which the rearing time in series [2] (AMG0902 100 mg/kg p.o.) is recorded as 264 ± 52 s; in series [3] (300 mg/kg p.o., 1 h before), 308 ± 67 s. Also, the “effect on CFA-induced reduction in rearing” value in series [2] is listed as “no significant reduction”. In addition, the IC50 was 0.113 ± 0.077 µM at mouse TRPA1; greater than 10 µM on hTRPV1; greater than 25 µM against rTRPA1; greater than 10 µM at rat TRPV1; greater than 10 µM on rTRPM8; greater than 10 µM on hTRPV4. The IC50 on rat TRPA1 (rTRPA1 (4-ONE) IC50, 35 µM 4-ONE) is 0.585 ± 0.11 µM; at rat TRPA1 (rTRPA1 (AITC) IC50, 80 µM AITC), 0.068 ± 0.038 µM; at rat TRPA1 (rTRPA1 (Methylglyoxal) IC50, 2.74 mM methylglyoxal), 0.151 ± 0.005 µM; on rat TRPA1 (rTRPA1 (Osmol) IC50, 100 mOsmol hypo-osmolarity) it was 0.0097 ± 0.002 µM; on rTRPV3, greater than 10 µM; in series [10] (read-out: in vitro potency at 40 targets profiled at CEREP) it was greater than 10 µM. Besides, the IC90 on human TRPA1 came out at 0.186 ± 0.018 µM; on TRPA1 [6] it was 1.7 µM; on rat TRPA1 (CHO, read-out: IC90 against rat TRPA1), 0.3 µM. For the same molecule, in series [3] (300 mg/kg p.o., 1 h before), the total distance traveled is recorded as 7437 ± 900 cm. Also, the “effect on total distance traveled vs vehicle” value in series [3] is listed as “no significant effect”. Besides, the fraction unbound at 15 min, 5 µg/mL in [4] is 0.29. Moreover, in series [5], the “effect on SNL-induced mechanical allodynia” value was “no significant effect”. In [7] (brain), this molecule came in with a Kp of 0.2. In series [7] (male, plasma, iv, 2 mg/kg), this molecule gave a clearance of 2.5 L/h/kg. For the same molecule, the “mean unbound plasma concentration” value is given as 35 ± 11 µM in [8] (CFA Randall Selitto model, 300 mg/kg p.o.); 6.1 ± 2.4 µM in series [8] (CFA rearing model, 100 mg/kg p.o.); 8.4 µM in [8] (SNL model, 300 mg/kg p.o.). Moreover, in series [8] (open field assay, 300 mg/kg p.o.), the “mean Cu concentration (unbound plasma)” value was 12.6 ± 5.4 µM. Also, the “effect on AITC-induced licking/flinching” value at TRPA1 [9] was “dose-dependent prevention”. For the same molecule, the “inhibition of specific ligand binding to each target” value in series [10] (40 targets profiled at CEREP) is given as less than 33%.
`CC(C)c1ccc(NC(=O)Cn2cnc3c2c(=O)n(C)c(=O)n3C)cc1` [HC-030031]: the “effect on mechanically evoked action potential firing in C-fibers” value in the series with C-fibers was “reduced mechanically evoked action potential firing”.
As for `NCC1(CC(=O)O)CCCCC1` [gabapentin, reference compound], in [3], the “effect on total distance traveled vs vehicle” value was “not significantly reduced”. Further, the “effect on SNL-induced mechanical allodynia” value in series [5] is “significantly reversed”.
Molecule `COc1ccc2cc([C@H](C)C(=O)O)ccc2c1` [naproxen, reference compound] displayed a rearing time in series [2] (naproxen 3 mg/kg p.o.) of 418 ± 49 cm. Besides, the “effect on CFA-induced reduction in rearing” value in series [2] is on record as “significant inhibition”.
